Data: ChEMBL document CHEMBL1629555, “Antimalarial activity of phenylthiazolyl-bearing hydroxamate-based histone deacetylase inhibitors” (Antimicrob Agents Chemother, 2008)
Active and inactive are the calls of the source. The rule behind the calls is not given here.

Experiments:
Plasmodium falciparum [1] = experiment: Antimalarial activity against drug-resistant Plasmodium falciparum TM91C235; format: functional, organism-based
[2] = Cytotoxicity against african green monkey Vero cells by MTT assay; format: cell-based; details: chlorocebus sabaeus, read-out: LC50 (the source's name)
[3] = Inhibition of histone deacetylase assessed as alteration of histone H3 acetylation by cell-based assay
Procedure, shortened: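 About 3 × 10^9 erythrocytes infected with late-trophozoite P. falciparum 3D7 were exposed to compound or to DMSO vehicle for 3.5 h at 37°C, and an untreated sample was taken at the start. Histones were extracted, about 6 × 10^8 parasites were loaded per lane on SDS–15% PAGE, and loading was checked by silver stain. Western blots were probed with anti-tetraacetyl-H4 and anti-diacetyl-H3 antisera and detected by ECL.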

Plasmodium berghei [4] = experiment: Antimalarial activity against Plasmodium berghei infected in mouse assessed as effect on curate rate at split dose of 40 mg/kg/day, po for 3 days; format: functional, organism-based
Procedure, shortened: (§1)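 Mice were infected ip with 10^6 P. berghei-parasitized erythrocytes. The compound was given in hydroxyethylcellulose-Tween 20 vehicle, 5 mice per group, starting on day 3 post-infection. Regimens were once-daily or split daily oral doses over 3 days, subcutaneous dosing, or dosing over 7 days. Read-outs were posttreatment parasitemia on day 6 as a fraction of controls and the number of mice cured.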

Plasmodium berghei [5] = experiment: Antimalarial activity against Plasmodium berghei infected in mouse assessed as effect on cure rate at split dose of 640 mg/kg/day, po for 3 days; format: functional, organism-based; procedure, shortened: as §1
Plasmodium berghei [6] = experiment: Antimalarial activity against Plasmodium berghei infected in mouse assessed as effect on cure rate at single dose of 20 mg/kg/day, po for 3 days; format: functional, organism-based; procedure, shortened: as §1
Plasmodium berghei [7] = experiment: Antimalarial activity against Plasmodium berghei infected in mouse assessed as effect on cure rate at single dose of 80 mg/kg/day, po for 3 days; format: functional, organism-based; procedure, shortened: as §1
Plasmodium berghei [8] = experiment: Antimalarial activity against Plasmodium berghei infected in mouse assessed as parasitemia level at split dose of 160 mg/kg/day, po for 3 days measured on day 6 relative to control; format: functional
Procedure, shortened: (§2)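 Blood-stage P. berghei model: mice inoculated ip with 10^6 parasitized erythrocytes. Oral treatment for 3 days, with the daily dose split, in hydroxyethylcellulose-Tween 20 vehicle. Day-6 parasitemia expressed as a fraction of control parasitemia.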

Plasmodium berghei [9] = experiment: Antimalarial activity against Plasmodium berghei infected in mouse assessed as parasitemia level at split dose of 320 mg/kg/day, po for 3 days measured on day 6 relative to control; format: functional; procedure, shortened: as §2
Plasmodium berghei [10] = experiment: Antimalarial activity against Plasmodium berghei infected in mouse assessed as parasitemia level at single dose of 40 mg/kg/day, po for 3 days measured on day 6 relative to control; format: functional
Procedure, shortened: (§3)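 Mice infected intraperitoneally with 10^6 P. berghei-parasitized erythrocytes. Drug given orally once daily on days 3, 4 and 5 post-infection in hydroxyethylcellulose-Tween 20 vehicle, 5 mice per dose group. Parasitemia measured on day 6 and expressed as a fraction of untreated control parasitemia.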

Plasmodium berghei [11] = experiment: Antimalarial activity against Plasmodium berghei infected in mouse assessed as parasitemia level at single dose of 80 mg/kg/day, po for 3 days measured on day 6 relative to control; format: functional; procedure, shortened: as §3
Mus musculus [12] = experiment: Toxicity in Plasmodium berghei-infected mouse assessed as mortality at split dose of 80 mg/kg/day, po for 3 days; format: organism-based; design: route oral; details: in vivo, 72 h
Mus musculus [13] = experiment: Toxicity in Plasmodium berghei-infected mouse assessed as mortality at split dose of 320 mg/kg/day, po for 3 days; format: organism-based; design: route oral; details: in vivo, 72 h
Mus musculus [14] = experiment: Toxicity in Plasmodium berghei-infected mouse assessed as mortality at single dose of 20 mg/kg/day, po for 3 days; format: organism-based; design: route oral; details: in vivo, 72 h
Plasmodium berghei [15] = experiment: Antimalarial activity against Plasmodium berghei infected in mouse assessed as parasitemia level at 52 mg/kg/day for 3 days measured on day 3 in presence of 64 mg/kg/day chloroquine (reference value: 0.46%); format: functional
Procedure, shortened: (§4)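 Mice were infected ip with 10^6 P. berghei-parasitized erythrocytes. The compound was given orally once daily on days 3, 4 and 5 post-infection in hydroxyethylcellulose-Tween 20 vehicle, alone or together with chloroquine, with 5 mice per dose group. Parasitemia (%) was read on days 3 and 6, and cures were counted as animals cured out of 5.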

Plasmodium berghei [16] = experiment: Antimalarial activity against Plasmodium berghei infected in mouse assessed as parasitemia level at 32 mg/kg/day for 3 days measured on day 6 in presence of 3.6 mg/kg/day chloroquine (reference value: 37%); format: functional; procedure, shortened: as §4
Plasmodium berghei [17] = experiment: Antimalarial activity against Plasmodium berghei infected in mouse assessed as parasitemia level at 3.2 mg/kg/day for 3 days measured on day 6 in presence of 4 mg/kg/day chloroquine (reference value: 37%); format: functional
Plasmodium berghei [18] = experiment: Antimalarial activity against Plasmodium berghei infected in mouse assessed as parasitemia level at 0.32 mg/kg/day for 3 days measured on day 6 in presence of 4 mg/kg/day chloroquine (reference value: 37%); format: functional
Plasmodium berghei [19] = experiment: Antimalarial activity against Plasmodium berghei infected in mouse assessed as parasitemia level at 52 mg/kg/day for 3 days measured on day 6 in presence of 64 mg/kg/day chloroquine; format: functional; procedure, shortened: as §4
Plasmodium berghei [20] = experiment: Antimalarial activity against Plasmodium berghei infected in mouse assessed as effect on cure rate at 160 mg/kg/day for 3 days measured on day 6 in presence of 2 mg/kg/day chloroquine; format: functional, organism-based; procedure, shortened: as §4
Plasmodium berghei [21] = experiment: Antimalarial activity against Plasmodium berghei infected in mouse assessed as effect on cure rate at 32 mg/kg/day for 3 days measured on day 6 in presence of 3.6 mg/kg/day chloroquine; format: functional, organism-based; procedure, shortened: as §4
Mus musculus [22] = experiment: Toxicity in Plasmodium berghei-infected mouse assessed as mortality at single dose of 80 mg/kg/day, po for 3 days; format: organism-based; design: route oral; details: in vivo, 72 h
Plasmodium falciparum [23] = experiment: Antimalarial activity against chloroquine-resistant Plasmodium falciparum FVO infected in Aotus lemurinus leminurus monkey assessed as reduction in parasitemia at 8 mg/kg/day, po for 3 days; format: functional, organism-based
Plasmodium falciparum [24] = experiment: Antimalarial activity against chloroquine-resistant Plasmodium falciparum FVO infected in Aotus lemurinus leminurus monkey assessed as reduction in parasitemia at 32 mg/kg/day, po for 3 days; format: functional, organism-based
[25] = Half life in mouse liver microsomes by LC/MS analysis; format: ADME, Microsome
[26] = Cmax in ICR mouse at 50 mg/kg/day, po by LC/MS analysis; format: ADME, organism-based; design: dose 50 mg/kg/day, route oral; details: in vivo
Procedure, shortened: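 Male ICR mice, 8 weeks old, got one 50 mg/kg dose either orally or subcutaneously, with three groups of six mice per route. One mouse per group was killed at 15, 30 and 60 min and at 3, 6 and 24 h. Plasma was deproteinized with 2 volumes of acetonitrile and analysed by LC-MS/MS on a C18 column against 0–500 ng/ml standards, with parent and acid metabolite measured in the same sample. Each six-mouse group was treated as one "animal" and fitted to a two-compartment model. AUC was taken by the linear trapezoidal rule extrapolated to infinity, and Cmax and Tmax were read per "animal".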

Plasmodium berghei [27] = experiment: Antimalarial activity against Plasmodium berghei infected in mouse assessed as parasitemia level at 3.2 mg/kg/day for 3 days measured on day 6 (reference value: 37%); format: functional
Plasmodium falciparum [28] = experiment: Antimicrobial activity against Plasmodium falciparum W2 at […] in presence of 4 mg/kg chloroquine; format: functional
Plasmodium berghei [29] = experiment: Antimalarial activity against Plasmodium berghei infected in mouse assessed as parasitemia level at 32 mg/kg/day for 3 days measured on day 3 in presence of 3.6 mg/kg/day chloroquine (reference value: 0.46%); format: functional; procedure, shortened: as §4

**Q.** Which results are given for `Nc1cccc(-c2csc(NC(=O)CCCCCCC(=O)NO)n2)c1`?
**A.** IC50 (Plasmodium falciparum [1]): 1.5 nM; CC50 [2]: 950 nM; IC50 [3]: 10.4 nM; Activity (Plasmodium berghei [4]): inactive; Activity (Plasmodium berghei [5]): inactive; Activity (Plasmodium berghei [6]): inactive; Activity (Plasmodium berghei [7]): inactive; fold change (FC) (Plasmodium berghei [8]): 0.03; fold change (FC) (Plasmodium berghei [9]): 0.004; fold change (FC) (Plasmodium berghei [10]): 0.12; fold change (FC) (Plasmodium berghei [11]): 0.096; Activity (Mus musculus [12]): Non-toxic; Activity (Mus musculus [13]): Non-toxic; Activity (Mus musculus [14]): Non-toxic; Activity (Plasmodium berghei [15]): 0.48%; Activity (Plasmodium berghei [16]): 0.08%; Activity (Plasmodium berghei [17]): 0.029%; Activity (Plasmodium berghei [18]): 0.024%; Activity (Plasmodium berghei [19]): 0%; Activity (Plasmodium berghei [20]): inactive; Activity (Plasmodium berghei [21]): inactive; Activity (Mus musculus [22]): Non-toxic; inhibition (Plasmodium falciparum [23]): inactive; inhibition (Plasmodium falciparum [24]): Active; half-life [25]: 11 min; Cmax [26]: 2500 ng/mL; Activity (Plasmodium berghei [27]): 40%; fractional inhibitory concentration index (FICI) (Plasmodium falciparum [28]): 1.9; Activity (Plasmodium berghei [29]): 0.44%
